NALP3 yeast inh: NALP3 inflammasome inhibitors in reconstituted yeast, primary screen, luminescence, uHTS; Yeast reconstituted NLRP3/ASC/caspase-1, beta-gal luminescence, 24 h; inhibition, % at 10 µM; 330,000 tested, 0.39% active; AID 2825, 2010;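 active = inhibition of 50% or more; inactive = inhibition below 50%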;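 note: plate controls were induced DMSO wells for no effect and uninduced yeast grown without galactose for full effect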
MC4R barr agon: MC4R agonists recruiting beta-arrestin, primary screen, cell-based, luminescence, agonist arm of biased-ligand search; Melanocortin receptor 4 (Homo sapiens), P32245; U2OS MC4R beta-arrestin complementation; percent of melanotan II response, DMSO zero; activation, % at 8.9 µM; 360,000 tested, 0.98% active; AID 540308, 2011;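 active = activation above a per-plate cutoff, the mean activation of sample wells on that plate plus 3 SD, cut at about 8% in these data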
Target sequence (P32245 whole entry, looked up): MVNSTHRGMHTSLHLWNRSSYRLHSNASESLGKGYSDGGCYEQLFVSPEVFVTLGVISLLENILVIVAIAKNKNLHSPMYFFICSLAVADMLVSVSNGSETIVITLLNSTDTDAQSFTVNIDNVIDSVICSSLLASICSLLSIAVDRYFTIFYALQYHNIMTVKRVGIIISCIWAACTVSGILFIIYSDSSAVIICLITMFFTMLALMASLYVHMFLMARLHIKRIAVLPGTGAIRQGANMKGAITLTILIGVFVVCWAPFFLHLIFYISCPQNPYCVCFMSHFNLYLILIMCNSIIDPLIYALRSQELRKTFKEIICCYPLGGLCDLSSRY
MC4R antagonist: MC4R antagonists of cAMP signaling, primary screen, cell-based, TR-FRET, antagonist arm of biased-ligand search; AID 540295, 2011; Melanocortin receptor 4 (Homo sapiens), P32245; MC4R-expressing cells, MTII-stimulated cAMP, LANCE TR-FRET; 360,000 tested, 0.48% active; inhibition, % at 6.5 µM;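 active = inhibition above its plate's cutoff, the mean of tested wells on that plate plus 3 SD, cut at about 29% in these data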;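 note: 0% = Melanotan II alone and 100% = Melanotan II plus saturating MCL0020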
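Assay system: U2OS cells stably expressing human melanocortin 4 receptor (MC4R) / Dosing: 6.5 µM / Timing: compound 30 min, challenge 1 h, detection 1 h / Measured by: Eu-cAMP/anti-cAMP TR-FRET, emission 671 nm / Replicates: singlicate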
Tb MetRS inh: T. brucei MetRS inhibitors, primary screen, biochemical, luminescence; methionyl-tRNA synthetase (Trypanosoma brucei brucei); 360,000 tested, 0.4% active; inhibition, % at 11.9 µM; purified T. brucei MetRS, ATP depletion, Kinase-Glo luminescence; AID 624268, 2012;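 active = inhibition above a per-plate cutoff of the control wells' mean inhibition plus 3 SD, cut at about 5.5% in these data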;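 note: 0% = DMSO wells median and 100% = median of wells with control inhibitor compound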
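Measured by: Kinase-Glo luciferase luminescence reporting remaining unconsumed ATP. Material: purified T. brucei MetRS enzyme. Doses: 11.9 µM compound single dose, 0.9% DMSO. Medium: HEPES buffer containing pyrophosphatase, BSA, spermine, DTT. Times: 15 min preincubation, 2 h reaction, all 25 °C. Reagent: methionine, ATP and bulk E. coli tRNA.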
NALP1 inh: NALP1 inflammasome inhibitors in reconstituted yeast, colorimetric, S. cerevisiae, triplicate retest; S. cerevisiae NALP1/ASC/caspase-1 growth, X-gal OD620, 72 h; inhibition, % at 10 µM; 280,000 tested, 0.61% active; in the data active = inhibition mostly above about 24%, no sharp cut-off; inactive = mostly below about 32%
Bfl-1 A1 inh: caspase 3/7 activation in MEF A1-2A-BIM cells, primary screen, A1 inhibitor project, cell-based, luminescence, HTS; 330,000 tested, 0.066% active; Caspase-Glo 3/7 luminescence, 3 h; percent of clofoctol response, vehicle zero; caspase activation, % (test concentration not listed); AID 2462, 2010;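 active = over half of replicate activation scores above 10%, or exactly half above 10 with the replicate mean above 10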
TbMetRS confirm: T. brucei MetRS inhibitors, confirmation, biochemical, luminescence | 1,400 tested, 93% active | T. brucei MetRS enzyme, luminescence (ATP depletion) | shares compounds with Tb MetRS inh | inhibition, % at 11.9 µM; in the data active = inhibition above about 7%
Jurkat tox: Jurkat T cell cytotoxicity, cytotoxicity control for T. brucei MetRS inhibitor project, luminescence, high throughput | shares compounds with Tb MetRS inh | Jurkat cells viability, ATP luminescence | inhibition, % at 8.3 µM | 1,400 tested, 12% active | AID 624413, 2012; in the data active = inhibition above about 15%;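 note: 0% = vehicle and 100% = reference inhibitor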
TbMetRS FP orth: T. brucei MetRS inhibitors, orthogonal assay for T. brucei MetRS inhibitor project, biochemical, fluorescence polarization; 1,400 tested, 44% active; inhibition, % at 11.9 µM; purified T. brucei MetRS; shares compounds with Tb MetRS inh; in the data active = inhibition above about 17%;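 note: 0% = vehicle wells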
Numbers without * were called inactive; / = not tested or not shown. Shown are actives, neighbours in structure and some others; about 2.5% of the full set was active somewhere.

SMILES | NALP3 yeast inh | MC4R barr agon | MC4R antagonist | Tb MetRS inh | NALP1 inh | Bfl-1 A1 inh | TbMetRS confirm | Jurkat tox | TbMetRS FP orth
O=C(Nc1ccc(Cl)cc1)Nc1csc([N+](=O)[O-])c1 | 34 | -2 | 24 | 12* | / | -1 | 22* | 73* | 22*
O=c1c2cc(Br)ccc2nc(-c2ccc(Cl)cc2)n1O | / | -1 | 3 | -1 | 4 | 0 | / | / | /
CC1CC(C)CN(S(=O)(=O)c2ccc3c(c2)oc(=O)n3CC(=O)NCCCOC(C)C)C1 (stereo not drawn) | 3 | 0 | 0 | 0 | 6 | 0 | / | / | /
COc1ccc(NC(=O)c2ccc(-n3cncn3)c([N+](=O)[O-])c2)cc1 | 15 | -2 | 2 | 6.2* | 3 | -1 | 22* | 1 | 8
O=C(CNC(=O)c1ccc(Br)cc1)N/N=C/c1ccc[nH]1 | 15 | 2 | 10 | 23* | 11 | 0 | 47* | 10 | 22*
C/C=C/C1=CC(=O)C[C@H](c2ccc(Cl)cc2)C1 | 7 | 3 | 9 | 1 | / | 0 | / | / | /
O=c1[nH]c(Cc2cccc(C(F)(F)F)c2)nc2ccccc12 | 9 | 9.0* | 5 | 51* | 3 | 2 | 55* | -5 | 27*
Nc1nnc(CC(=O)N/N=C\c2ccc(-c3cccc(Cl)c3)o2)s1 | 7 | -2 | 1 | 0 | / | 0 | / | / | /
O=C(CSc1nc2ccccc2[nH]1)Nc1ccc(F)c(F)c1 | 1 | 2 | -12 | 36* | / | -2 | 51* | 0 | 26*
O=C(c1[nH]c(C(F)(F)F)nc1-c1ccccc1)N1CCN(C/C=C/c2ccccc2)CC1 | / | / | / | 0 | / | / | / | / | /
COc1cccc(C2c3[nH]c4ccccc4c3C[C@H]3C(=O)N(C4CC4)CC(=O)N23)c1 (stereo partly drawn) | -1 | -1 | 14 | 16* | 6 | -1 | 30* | 8 | 22*
CC(C)CC(N)c1csc(NC(=O)Nc2ccccc2C(C)C)n1 (stereo not drawn) | / | 1 | 1 | 0 | / | / | / | / | /
O=c1c2cc(Cl)ccc2[nH]c(=S)n1Cc1ccccn1 | 1 | -2 | 2 | 6.8* | 19 | 0 | 16* | 6 | 3
CCOC(=O)c1sc(NC(=O)Nc2ccccc2)cc1C | 16 | 4 | 6 | 11* | 14 | -10 | 28* | 15 | 36*
C[C@H](O)[C@@H]1C(=O)N2CCc3c([nH]c4ccccc34)[C@@H]2C[C@@H]1N(C)Cc1ccc(Cl)cc1 | / | 1 | 6 | 87* | / | / | 104* | -5 | 83*
O=C1c2ccccc2C(c2nnnn2-c2ccc3c(c2)OCCO3)N1Cc1ccccc1 (stereo not drawn) | / | / | / | 0 | / | / | / | / | /
CC(CNC(=S)Nc1cc(F)cc(F)c1)CSc1ccc(Cl)cc1 (stereo not drawn) | 24 | 2 | 11 | 13* | 24 | 1 | 25* | 2 | 27*
Cc1ccc(S(=O)(=O)CCC(=O)Nc2cccc(S(=O)(=O)N3CCCCCC3)c2)cc1 | 12 | 0 | 5 | 0 | / | -2 | / | / | /
Cn1c(SCc2ccccc2)nnc1-c1c[nH]c2ccccc12 | 19 | -1 | 1 | 8.3* | 31 | 0 | 19* | 5 | 6
NS(=O)(=O)c1cccc(NC(=O)COC(=O)c2ccccc2SCC(=O)N2CCCC2)c1 | 5 | 0 | 8 | 0 | / | 1 | / | / | /
Cc1cc(CSc2ccccc2)ccc1NC(=O)c1ccc(C)c([N+](=O)[O-])c1 | -8 | 6 | -10 | 0 | 10 | 1 | / | / | /
Cc1cc(Br)cc(Br)c1OCC(=O)NNC(=O)Nc1ccccc1 | 14 | 3 | 17 | 7.5* | / | -1 | 45* | -6 | 30*
COc1cccc(NC(=O)C(C#N)Cc2ccncc2)c1 (stereo not drawn) | 7 | 2 | -4 | 16* | -3 | 2 | 1 | 3 | 3
O=C(NCc1cccc(Cl)c1)c1cnn2c1NC(c1ccco1)CC2C(F)(F)F (stereo not drawn) | 20 | 5 | 23 | 10* | -17 | 0 | 23* | 1 | 14
N#Cc1c(-c2ccc(Cl)cc2)c2c([nH]c1=O)-c1ccccc1OC2 | 6 | 2 | 13 | 0 | / | 0 | / | / | /
SMILES | NALP3 yeast inh | MC4R barr agon | MC4R antagonist | Tb MetRS inh | NALP1 inh | Bfl-1 A1 inh | TbMetRS confirm | Jurkat tox | TbMetRS FP orth
COc1ccccc1NC(=O)c1oc2ccccc2c1NC(=O)c1cc(OC)c(OC)c(OC)c1 | 1 | -3 | -11 | 0 | / | 0 | / | / | /
Cc1ccc(S(=O)(=O)N(C)C)cc1NC(=O)CN1C(=O)NC2(CCc3ccccc32)C1=O (stereo not drawn) | / | 2 | 0 | 1 | / | / | / | / | /
O=C(CNC(=O)c1ccc(Br)o1)NCc1ccc(Cl)cc1Cl | 18 | -2 | -1 | 18* | 5 | 1 | 45* | -3 | 15
CCOC(=O)c1ccc(NC(=O)C(C)NS(=O)(=O)c2ccc(OC)cc2)cc1 (stereo not drawn) | 7 | 3 | -1 | -2 | 0 | 0 | / | / | /
COc1cccc(C2c3[nH]c4ccccc4c3CCN2CCCn2cccn2)c1 (stereo not drawn) | 16 | -1 | -5 | 0 | 0 | 0 | / | / | /
Cc1c(NC(=S)NC(=O)c2ccc(-c3ccc(Cl)cc3)o2)cccc1C(=O)O | 20 | 2 | 22 | 0 | 6 | 0 | / | / | /
N#CCCn1cc(C(=O)Nc2cccc(C(=O)O)c2)c(-c2ccc(Cl)cc2)n1 | 10 | -1 | 5 | 0 | -8 | 1 | / | / | /
N#C/C(=C\c1cccc(O)c1)C(=O)N1CCCCC1 | 20 | -2 | 0 | 0 | -79 | 0 | / | / | /
CN(C)S(=O)(=O)c1cccc(NC(=O)Cc2ccc(Cl)cc2)c1 | 16 | 0 | 4 | 15* | 27 | 0 | 27* | 3 | 21*
COc1cccc(C2C(C(=O)Nc3nc4ccccc4s3)=C(C)NC3=C2C(=O)CC(C)(C)C3)c1OC (stereo not drawn) | -2 | 7 | 6 | -1 | -3 | -2 | / | / | /
Cn1c(NCc2cccc(Br)c2)nc2ccccc21 | 25 | -1 | 6 | 40* | 30 | 1 | 53* | 8 | 29*
O=C(NNC(=O)c1ccccc1Br)c1cnccn1 | -2 | 0 | 9 | 0 | / | 1 | / | / | /
